Measurements as given in ChEMBL document CHEMBL4052823, “Extra Sugar on Vancomycin: New Analogues for Combating Multidrug-Resistant Staphylococcus aureus and Vancomycin-Resistant Enterococci” (J Med Chem, 2018).
≈ marks a conversion by molar mass, not a printed value.

Experiments:
Format in all cases: functional
Enterococcus faecium [1] = test: Antibacterial activity against glycopeptide-resistant Enterococcus faecium Efm-HS-08257 vanM after 24 hrs by broth microdilution method; details: Efm-HS-08257, 24 h
Outline: (§1)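 Broth microdilution in cation-adjusted Mueller-Hinton II broth. DMSO stocks were diluted in broth and twofold serially from 128 to 0.0625 μg/mL or lower. Each well was inoculated with ~10^5 CFU of exponential-phase bacteria and incubated at 37 °C for 24 h. MIC was the lowest concentration giving complete growth inhibition, read per CLSI. Growth controls contained broth plus DMSO.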

Enterococcus faecium [2] = test: Antibacterial activity against glycopeptide-resistant Enterococcus faecium Efm-HS-06188 vanA after 24 hrs by broth microdilution method; details: Efm-HS-06188, 24 h; outline: as §1
Staphylococcus aureus [3] = test: Antibacterial activity against healthcare-associated methicillin-resistant/vancomycin-intermediate Staphylococcus aureus Mu50 after 24 hrs by broth microdilution method; details: Mu50, 24 h; outline: as §1
Enterococcus faecium [4] = test: Antibacterial activity against glycopeptide-resistant Enterococcus faecium Efm-HS-0649 vanA after 24 hrs by broth microdilution method; details: Efm-HS-0649, 24 h; outline: as §1
Enterococcus faecium [5] = test: Antibacterial activity against glycopeptide-resistant Enterococcus faecium Efm-HS-0847 vanM after 24 hrs by broth microdilution method; details: Efm-HS-0847, 24 h; outline: as §1
Staphylococcus aureus [6] = test: Antibacterial activity against vancomycin/methicillin-susceptible Staphylococcus aureus Newman […] after 24 hrs by broth microdilution method
Outline: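 Broth microdilution in cation-adjusted Mueller-Hinton II broth. […] Each well received ~10^5 CFU of exponential-phase bacteria and was incubated at 37 °C for 24 h. MIC was taken as the lowest concentration giving complete growth inhibition, interpreted per CLSI.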

Enterococcus faecium [7] = test: Antibacterial activity against glycopeptide-resistant Enterococcus faecium Efm-HS-vb01 vanB after 24 hrs by broth microdilution method; details: Efm-HS-vb01, 24 h; outline: as §1

Compound	MIC (Enterococcus faecium [1]) [µg/mL]	MIC (Enterococcus faecium [2]) [µg/mL]	MIC90 (Staphylococcus aureus [3]) [µg/mL]	MIC (Enterococcus faecium [4]) [µg/mL]	MIC (Enterococcus faecium [5]) [µg/mL]	MIC90 (Staphylococcus aureus [6]) [µg/mL]	MIC (Enterococcus faecium [7]) [µg/mL]
CN[C@H](CC(C)C)C(=O)N[C@H]1C(=O)N[C@@H](CC(N)=O)C(=O)N[C@H]2C(=O)N[C@H]3C(=O)N[C@H](C(=O)N[C@H](C(=O)O)c4cc(O)c(CNCP(=O)(O)O)c(O)c4-c4cc3ccc4O)[C@H](O)c3ccc(c(Cl)c3)Oc3cc2cc(c3O[C@@H]2O[C@H](CO)[C@@H](O)[C@H](O)[C@H]2O[C@H]2C[C@](C)(NCc3ccc(-c4ccc(Cl)cc4)cc3)[C@H](O)[C@H](C)O2)Oc2ccc(cc2Cl)[C@H]1O	0.12 (≈ 0.0677 µM)	4 (≈ 2.26 µM)	0.5 (≈ 0.282 µM)	2 (≈ 1.13 µM)	2 (≈ 1.13 µM)	0.5 (≈ 0.282 µM)	0.25 (≈ 0.141 µM)
CN[C@H](CC(C)C)C(=O)N[C@H]1C(=O)N[C@@H](CC(N)=O)C(=O)N[C@H]2C(=O)N[C@H]3C(=O)N[C@H](C(=O)N[C@H](C(=O)O)c4cc(O)c(CNCCO)c(O)c4-c4cc3ccc4O)[C@H](O)c3ccc(c(Cl)c3)Oc3cc2cc(c3O[C@@H]2O[C@H](CO)[C@@H](O)[C@H](O)[C@H]2O[C@H]2C[C@](C)(NCc3ccc(-c4ccc(Cl)cc4)cc3)[C@H](O)[C@H](C)O2)Oc2ccc(cc2Cl)[C@H]1O	2 (≈ 1.16 µM)	1 (≈ 0.58 µM)	0.12 (≈ 0.0696 µM)	2 (≈ 1.16 µM)	4 (≈ 2.32 µM)	0.03 (≈ 0.0174 µM)	≤ 0.06
CN[C@H](CC(C)C)C(=O)N[C@H]1C(=O)N[C@@H](CC(N)=O)C(=O)N[C@H]2C(=O)N[C@H]3C(=O)N[C@H](C(=O)N[C@H](C(=O)O)c4cc(O)cc(O)c4-c4cc3ccc4O)[C@H](O[C@H]3C[C@](C)(N)[C@@H](O)[C@H](C)O3)c3ccc(c(Cl)c3)Oc3cc2cc(c3O[C@@H]2O[C@H](CO)[C@@H](O)[C@H](O)[C@H]2O[C@H]2C[C@](C)(NCc3ccc(-c4ccc(Cl)cc4)cc3)[C@@H](O)[C@H](C)O2)Oc2ccc(cc2Cl)[C@H]1O [ORITAVANCIN]	0.5 (≈ 0.279 µM)	0.25 (≈ 0.139 µM)	0.06 (≈ 0.0335 µM)	0.25 (≈ 0.139 µM)	1 (≈ 0.558 µM)	0.06 (≈ 0.0335 µM)	0.25 (≈ 0.139 µM)
CN[C@H](CC(C)C)C(=O)N[C@H]1C(=O)N[C@@H](CC(N)=O)C(=O)N[C@H]2C(=O)N[C@H]3C(=O)N[C@H](C(=O)N[C@H](C(=O)O)c4cc(O)c(CNCCO)c(O)c4-c4cc3ccc4O)[C@H](O)c3ccc(c(Cl)c3)Oc3cc2cc(c3O[C@@H]2O[C@H](CO)[C@@H](O)[C@H](O)[C@H]2O[C@H]2C[C@](C)(NCc3ccc(OCc4cccc(-c5ccccc5)c4C)c(Cl)c3)[C@H](O)[C@H](C)O2)Oc2ccc(cc2Cl)[C@H]1O	1 (≈ 0.543 µM)	0.5 (≈ 0.271 µM)	0.5 (≈ 0.271 µM)	1 (≈ 0.543 µM)	2 (≈ 1.09 µM)	0.12 (≈ 0.0651 µM)	1 (≈ 0.543 µM)
CN[C@H](CC(C)C)C(=O)N[C@H]1C(=O)N[C@@H](CC(N)=O)C(=O)N[C@H]2C(=O)N[C@H]3C(=O)N[C@H](C(=O)N[C@H](C(=O)O)c4cc(O)c(CNCCCNC(=O)[C@H](O)[C@@H](O)[C@H](O)[C@H](O)CO)c(O)c4-c4cc3ccc4O)[C@H](O)c3ccc(c(Cl)c3)Oc3cc2cc(c3O[C@@H]2O[C@H](CO)[C@@H](O)[C@H](O)[C@H]2O[C@H]2C[C@](C)(NCc3ccc(OCc4cccc(-c5ccccc5)c4C)c(Cl)c3)[C@H](O)[C@H](C)O2)Oc2ccc(cc2Cl)[C@H]1O	–	–	1 (≈ 0.492 µM)	–	–	0.5 (≈ 0.246 µM)	–
CCCCCCCCCCN[C@@]1(C)C[C@H](O[C@H]2[C@H](Oc3c4cc5cc3Oc3ccc(cc3Cl)[C@@H](O)[C@@H](NC(=O)[C@@H](CC(C)C)NC)C(=O)N[C@@H](CC(N)=O)C(=O)N[C@H]5C(=O)N[C@H]3C(=O)N[C@H](C(=O)N[C@H](C(=O)O)c5cc(O)c(CNCCCNC(=O)[C@H](O)[C@@H](O)[C@H](O)[C@H](O)CO)c(O)c5-c5cc3ccc5O)[C@H](O)c3ccc(c(Cl)c3)O4)O[C@H](CO)[C@@H](O)[C@@H]2O)O[C@@H](C)[C@H]1O	–	–	0.5 (≈ 0.27 µM)	–	–	0.12 (≈ 0.0647 µM)	–
CN[C@H](CC(C)C)C(=O)N[C@H]1C(=O)N[C@@H](CC(N)=O)C(=O)N[C@H]2C(=O)N[C@H]3C(=O)N[C@H](C(=O)N[C@H](C(=O)O)c4cc(O)c(CNCCCNC(=O)[C@H](O)[C@@H](O)[C@H](O[C@@H]5O[C@H](CO)[C@H](O)[C@H](O)[C@H]5O)[C@H](O)CO)c(O)c4-c4cc3ccc4O)[C@H](O)c3ccc(c(Cl)c3)Oc3cc2cc(c3O[C@@H]2O[C@H](CO)[C@@H](O)[C@H](O)[C@H]2O[C@H]2C[C@](C)(NCc3ccc(-c4ccc(Cl)cc4)cc3)[C@H](O)[C@H](C)O2)Oc2ccc(cc2Cl)[C@H]1O	–	–	0.5 (≈ 0.241 µM)	–	–	0.25 (≈ 0.12 µM)	–
CCCCCCCCCCNCCN[C@@]1(C)C[C@H](O[C@H]2[C@H](Oc3c4cc5cc3Oc3ccc(cc3Cl)[C@@H](O)[C@@H](NC(=O)[C@@H](CC(C)C)NC)C(=O)N[C@@H](CC(N)=O)C(=O)N[C@H]5C(=O)N[C@H]3C(=O)N[C@H](C(=O)N[C@H](C(=O)O)c5cc(O)c(CNCCCNC(=O)[C@H](O)[C@@H](O)[C@H](O[C@@H]6O[C@H](CO)[C@H](O)[C@H](O)[C@H]6O)[C@H](O)CO)c(O)c5-c5cc3ccc5O)[C@H](O)c3ccc(c(Cl)c3)O4)O[C@H](CO)[C@@H](O)[C@@H]2O)O[C@@H](C)[C@H]1O	–	–	1 (≈ 0.486 µM)	–	–	0.25 (≈ 0.121 µM)	–
CCCCCOc1ccc(CN[C@@]2(C)C[C@H](O[C@H]3[C@H](Oc4c5cc6cc4Oc4ccc(cc4Cl)[C@@H](O)[C@@H](NC(=O)[C@@H](CC(C)C)NC)C(=O)N[C@@H](CC(N)=O)C(=O)N[C@H]6C(=O)N[C@H]4C(=O)N[C@H](C(=O)N[C@H](C(=O)O)c6cc(O)c(CNCCCNC(=O)[C@H](O)[C@@H](O)[C@H](O)[C@H](O)CO)c(O)c6-c6cc4ccc6O)[C@H](O)c4ccc(c(Cl)c4)O5)O[C@H](CO)[C@@H](O)[C@@H]3O)O[C@@H](C)[C@H]2O)cc1	–	–	2 (≈ 1.06 µM)	–	–	1 (≈ 0.529 µM)	–
CCCCCCCCCCNCCN[C@@]1(C)C[C@H](O[C@H]2[C@H](Oc3c4cc5cc3Oc3ccc(cc3Cl)[C@@H](O)[C@@H](NC(=O)[C@@H](CC(C)C)NC)C(=O)N[C@@H](CC(N)=O)C(=O)N[C@H]5C(=O)N[C@H]3C(=O)N[C@H](C(=O)N[C@H](C(=O)O)c5cc(O)c(CNCCO[C@H]6O[C@H](CO)[C@@H](O)[C@H](O)[C@@H]6O)c(O)c5-c5cc3ccc5O)[C@H](O)c3ccc(c(Cl)c3)O4)O[C@H](CO)[C@@H](O)[C@@H]2O)O[C@@H](C)[C@H]1O	–	–	2 (≈ 1.07 µM)	–	–	1 (≈ 0.535 µM)	–
C#Cc1ccc(CN[C@@]2(C)C[C@H](O[C@H]3[C@H](Oc4c5cc6cc4Oc4ccc(cc4Cl)[C@@H](O)[C@@H](NC(=O)[C@@H](CC(C)C)NC)C(=O)N[C@@H](CC(N)=O)C(=O)N[C@H]6C(=O)N[C@H]4C(=O)N[C@H](C(=O)N[C@H](C(=O)O)c6cc(O)c(CNCCCNC(=O)[C@H](O)[C@@H](O)[C@H](O)[C@H](O)CO)c(O)c6-c6cc4ccc6O)[C@H](O)c4ccc(c(Cl)c4)O5)O[C@H](CO)[C@@H](O)[C@@H]3O)O[C@@H](C)[C@H]2O)cc1	–	–	8 (≈ 4.38 µM)	–	–	4 (≈ 2.19 µM)	–
CCCCCCCCCN[C@@]1(C)C[C@H](O[C@H]2[C@H](Oc3c4cc5cc3Oc3ccc(cc3Cl)[C@@H](O)[C@@H](NC(=O)[C@@H](CC(C)C)NC)C(=O)N[C@@H](CC(N)=O)C(=O)N[C@H]5C(=O)N[C@H]3C(=O)N[C@H](C(=O)N[C@H](C(=O)O)c5cc(O)c(CNCCCNC(=O)[C@H](O)[C@@H](O)[C@H](O)[C@H](O)CO)c(O)c5-c5cc3ccc5O)[C@H](O)c3ccc(c(Cl)c3)O4)O[C@H](CO)[C@@H](O)[C@@H]2O)O[C@@H](C)[C@H]1O	–	–	2 (≈ 1.09 µM)	–	–	0.5 (≈ 0.272 µM)	–
CN[C@H](CC(C)C)C(=O)N[C@H]1C(=O)N[C@@H](CC(N)=O)C(=O)N[C@H]2C(=O)N[C@H]3C(=O)N[C@H](C(=O)N[C@H](C(=O)O)c4cc(O)c(CNCCCNC(=O)[C@H](O)[C@@H](O)[C@H](O)[C@H](O)CO)c(O)c4-c4cc3ccc4O)[C@H](O)c3ccc(c(Cl)c3)Oc3cc2cc(c3O[C@@H]2O[C@H](CO)[C@@H](O)[C@H](O)[C@H]2O[C@H]2C[C@](C)(NCc3ccc4ccccc4c3)[C@H](O)[C@H](C)O2)Oc2ccc(cc2Cl)[C@H]1O	–	–	4 (≈ 2.16 µM)	–	–	1 (≈ 0.539 µM)	–
CCCCCCCCCCNCCN[C@@]1(C)C[C@H](O[C@H]2[C@H](Oc3c4cc5cc3Oc3ccc(cc3Cl)[C@@H](O)[C@@H](NC(=O)[C@@H](CC(C)C)NC)C(=O)N[C@@H](CC(N)=O)C(=O)N[C@H]5C(=O)N[C@H]3C(=O)N[C@H](C(=O)N[C@H](C(=O)O)c5cc(O)c(CNCCO[C@@H]6O[C@H](CO)[C@@H](O)[C@H](O)[C@H]6NC(C)=O)c(O)c5-c5cc3ccc5O)[C@H](O)c3ccc(c(Cl)c3)O4)O[C@H](CO)[C@@H](O)[C@@H]2O)O[C@@H](C)[C@H]1O	–	–	4 (≈ 2.1 µM)	–	–	1 (≈ 0.524 µM)	–
